Assay results from publication PMC4767718 (Drugs in R&D, 2015).
Like-named read-outs stand apart in the source and are kept apart here. Values belong to the compound of their own block, whether it stands above or below them.

How the values were obtained:
[1] = acidic pH / acidic solution; cited from earlier work
[2] = Safety: drug-related adverse events graded by NCI-CTCAE version 3.0; assay type: in vivo, human
Outline: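 Adverse events monitored throughout and graded by NCI-CTCAE v3.0, alongside regular hematology, clinical chemistry, vital signs and ECOG status. Single oral dose on day 1 of cycles 1–2. Then 40 mg twice daily on days 3–9 (50 mg allowed in cycle 2), followed by 14-day rest. Afterwards, 40 or 50 mg twice daily on days 1–7 of 21-day cycles.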

[3] = dose range of 5–200 mg/day; earlier trials, no reference given; cited from earlier work
[4] = test system: advanced solid tumors; experiment: Tumor response by RECIST version 1.1; assay type: in vivo, human
Outline: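 RECIST 1.1 response assessed at baseline, end of cycles 2, 4 and 6, then every 3 cycles (9 weeks) until progression. Oral dosing 40 mg twice daily on days 3–9 of cycles 1–2 (escalation to 50 mg allowed in cycle 2). Afterwards, 40 or 50 mg twice daily on days 1–7 of 21-day cycles.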

[5] = assay type: in vivo, human; conditions: single 50 mg ECT; for half-life: human, plasma, oral, 50 mg, Mean t½ (SD)
Outline: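 Randomized two-way crossover on day 1 of cycles 1 and 2. Fasted arm: ~10 h overnight fast. Fed arm: high-fat meal (54 g fat, 1036 calories) ~30 min predose, ≥75 % eaten. Tablet taken with 240 mL water, then no food for 4 h. Non-compartmental parameters. Ratio 90 % CIs from ANOVA on log data (patient random effect).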

[6] = cited from earlier work
[7] = 24 patients, during the first two cycles
[8] = N = 24, all alisertib treatments

- half-life ([5]; fasted state, n = 11): 16.7 h
- half-life ([5]; fed state, n = 14): 14.9 h
- AUCtlast geometric mean ratio, fed versus fasted (90 % CI) [5]: 1.04 (0.80–1.34)
- Cmax geometric mean ratio, fed versus fasted (90 % CI) [5]: 0.84 (0.66–1.06)
- Decrease in geometric mean Cmax after high-fat meal compared with fasted [5]: 16%
- AUCinf geometric mean ratio, fed versus fasted (90 % CI) ([5]; n = 11): 0.94 (0.68–1.32)
- AUCinf geometric mean ratio, fed versus fasted (90 % CI) ([5]; n = 11, listed as alisertib): 0.94
- Geometric mean Cmax under fed conditions as % of that under fasted conditions ([5]; 90 % CI 66–106): 84%
- Geometric mean AUCinf under fed conditions as % of that under fasted conditions ([5]; 90 % CI 68–132 %): 94%
SMILES: COc1cc(Nc2ncc3c(n2)-c2ccc(Cl)cc2C(c2c(F)cccc2OC)=NC3)ccc1C(=O)O [Alisertib]
- Solubility [1]: reduced
- Discontinuation of treatment due to AEs ([2]; 24 patients): No patient discontinued treatment due to AEs
- Patients reporting at least one drug-related AE ([2]; 24 patients): 96%
- Patients with AEs considered serious and related to alisertib ([2]; 24 patients): 13%
- Patients with drug-related grade 3/4 leukopenia ([2]; 24 patients): 38%
- Patients with drug-related grade 3/4 neutropenia ([2]; 24 patients): 50%
- Patients with drug-related grade 3/4 thrombocytopenia ([2]; 24 patients): 21%
- Patients with drug-related grade 3 or higher AEs ([2]; 24 patients): 67%
- Patients with drug-related alopecia ([2]; 24 patients, any grade): 50%
- Patients with drug-related diarrhea ([2]; 24 patients, any grade): 25%
- Patients with drug-related fatigue ([2]; 24 patients, any grade): 21%
- Patients with drug-related nausea ([2]; 24 patients, any grade): 21%
- Serious related grade 3/4 febrile neutropenia [2, 7]: 2 n
- Serious related grade 3 neutropenia [2, 7]: 1 n
- Drug-related AST increased, all grades [2, 8]: 3 (13) n (%)
- Drug-related AST increased, grade ≥3 [2, 8]: 0 n (%)
- Drug-related alopecia, all grades [2, 8]: 12 (50) n (%)
- Drug-related alopecia, grade ≥3 [2, 8]: 0 n (%)
- Drug-related anemia, all grades [2, 8]: 7 (29) n (%)
- Drug-related anemia, grade ≥3 [2, 8]: 3 (13) n (%)
- Drug-related anorexia, all grades [2, 8]: 4 (17) n (%)
- Drug-related anorexia, grade ≥3 [2, 8]: 0 n (%)
- Drug-related diarrhea, all grades [2, 8]: 6 (25) n (%)
- Drug-related diarrhea, grade ≥3 [2, 8]: 1 (4) n (%)
- Drug-related fatigue, all grades [2, 8]: 5 (21) n (%)
- Drug-related fatigue, grade ≥3 [2, 8]: 1 (4) n (%)
- Drug-related febrile neutropenia, all grades [2, 8]: 2 (8) n (%)
- Drug-related febrile neutropenia, grade ≥3 [2, 8]: 2 (8) n (%)
- Drug-related leukopenia, all grades [2, 8]: 13 (54) n (%)
- Drug-related leukopenia, grade ≥3 [2, 8]: 9 (38) n (%)
- Drug-related nausea, all grades [2, 8]: 5 (21) n (%)
- Drug-related nausea, grade ≥3 [2, 8]: 0 n (%)
- Drug-related neutropenia, all grades [2, 8]: 17 (71) n (%)
- Drug-related neutropenia, grade ≥3 [2, 8]: 12 (50) n (%)
- Drug-related stomatitis, all grades [2, 8]: 4 (17) n (%)
- Drug-related stomatitis, grade ≥3 [2, 8]: 0 n (%)
- Drug-related thrombocytopenia, all grades [2, 8]: 7 (29) n (%)
- Drug-related thrombocytopenia, grade ≥3 [2, 8]: 5 (21) n (%)
- Pharmacokinetics, dose linearity [3]: linear
- Patients with best response of stable disease ([4]; 24 patients evaluable, alisertib 40 to 50 mg twice daily): 50%
- Patients with stable disease lasting more than 3 months ([4]; of 12 patients with stable disease): seven

SMILES: CS(=O)(=O)CCNCc1ccc(-c2ccc3ncnc(Nc4ccc(OCc5cccc(F)c5)c(Cl)c4)c3c2)o1 [Lapatinib]
- AUC increase when administered with food ([6]; low-fat meal): approximately three

SMILES: Cc1nc(Nc2ncc(C(=O)Nc3c(C)cccc3Cl)s2)cc(N2CCN(CCO)CC2)n1 [dasatinib]
- Increase in the mean AUC after a high-fat meal ([6]; 100 mg dose following a high-fat meal (30 min)): 14%

SMILES: C#Cc1cccc(Nc2ncnc3cc(OCCOC)c(OCCOC)cc23)c1 [erlotinib]
- Change of systemic exposure under fed compared with fasted conditions ([6]; single-dose crossover study): approximately doubled

SMILES: COc1cc2ncnc(Nc3ccc(F)c(Cl)c3)c2cc1OCCCN1CCOCC1 [gefitinib]
- Effect of food on systemic exposure [6]: unaffected by food
